# Test results taken from ChEMBL document CHEMBL1126706, “Structure-activity relationship of N-[2-(dimethylamino)-6-[3-(5-methyl-4-phenyl-1H-imidazol-1-yl)propoxy] phenyl]-N'-pentylurea and analogues. Novel potent inhibitors of acyl-CoA:cholesterol O-acyltransferase with antiatherosclerotic activity” (J Med Chem, 1993).
# What was measured:
# O-acyltransferase = O-acyltransferase (Oryctolagus cuniculus, UniProt G1SFD9); assay: Tested for inhibition against acyl coenzyme A:cholesterol acyltransferase from rabbit intestine microsomes.
# Sequence of O-acyltransferase (G1SFD9 1-524): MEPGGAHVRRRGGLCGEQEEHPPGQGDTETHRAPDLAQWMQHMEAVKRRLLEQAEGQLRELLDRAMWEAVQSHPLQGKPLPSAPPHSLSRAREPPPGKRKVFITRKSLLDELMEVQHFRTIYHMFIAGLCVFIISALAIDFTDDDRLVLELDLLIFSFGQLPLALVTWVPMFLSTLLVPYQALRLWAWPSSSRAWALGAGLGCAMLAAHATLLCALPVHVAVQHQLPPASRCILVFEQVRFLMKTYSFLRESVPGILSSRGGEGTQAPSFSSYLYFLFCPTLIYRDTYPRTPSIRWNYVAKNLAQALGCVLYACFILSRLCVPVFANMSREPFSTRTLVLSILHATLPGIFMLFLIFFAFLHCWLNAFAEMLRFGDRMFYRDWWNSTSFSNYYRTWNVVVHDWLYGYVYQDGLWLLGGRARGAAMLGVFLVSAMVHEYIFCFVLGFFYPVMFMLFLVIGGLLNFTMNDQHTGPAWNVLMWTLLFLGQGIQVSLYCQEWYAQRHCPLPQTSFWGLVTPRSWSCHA
# Summary of the method: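 Intestinal mucosa microsomes from NZW rabbit (10000g then 105000g pellet, buffered sucrose pH 7.4). Endogenous cholesterol plus 40 μM [1-14C]oleoyl-CoA in K2HPO4 buffer pH 7.4 with 2.4 mg/mL BSA; compound preincubated 3 min at 37 °C, enzyme (8 mg protein/mL) added, 2 min reaction, chloroform/methanol 2:1 stop. IC50 from triplicate tubes per concentration.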
# Rattus norvegicus [1] = assay: Tested for cholesterol lowering activity in rats after a dose of 50 mg/kg once a day for 2 days; type: functional
# Summary of the method: (§1)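 Male Sprague-Dawley rats, 5 weeks old, fed chow with 1% cholesterol and 0.5% cholic acid while given drug orally once daily as a suspension in 2% Sefuzol. Starved 5 h after last dose, bled from abdominal aorta under ether; serum total cholesterol measured enzymatically. Result as percent of control (n ≥ 4).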
# [2] = molecular target: T1, Acyl-CoA:cholesterol acyltransferase (Oryctolagus cuniculus, UniProt Q95214); assay: Tested for inhibition against acyl coenzyme A:cholesterol acyltransferase from rabbit aorta homogenate.; type: tissue-based
# T1 sequence (Q95214 whole entry): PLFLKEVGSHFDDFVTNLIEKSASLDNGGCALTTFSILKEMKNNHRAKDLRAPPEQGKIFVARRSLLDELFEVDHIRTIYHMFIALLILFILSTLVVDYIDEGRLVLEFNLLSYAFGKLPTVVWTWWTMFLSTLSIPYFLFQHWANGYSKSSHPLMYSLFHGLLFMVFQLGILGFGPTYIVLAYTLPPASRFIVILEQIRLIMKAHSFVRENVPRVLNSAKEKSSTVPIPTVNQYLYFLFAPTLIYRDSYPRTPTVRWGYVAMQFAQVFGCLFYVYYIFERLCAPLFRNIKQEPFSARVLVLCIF
# Rattus norvegicus [3] = assay: Tested for cholesterol lowering activity in rats after a dose of 10 mg/kg once a day for 5 days; type: functional; summary of the method: as §1
# Oryctolagus cuniculus [4] = assay: Tested for the plasma total cholesterol level in rabbit after administration of 0.2% (w/w) of drug for first 4 days; type: functional, organism-based
# Summary of the method: (§2)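 Male NZW rabbits (2.5-3.0 kg) were fed chow with 0.5% cholesterol and 0.5% olive oil, 100 g/day, for 8 weeks, then randomized by plasma cholesterol. Drug was mixed into the diet for 4 weeks, either 0.2% (w/w) for 4 days then 0.1%, or 0.1% throughout. Plasma total cholesterol was measured enzymatically in EDTA ear-vein blood. Mean ± SEM; Student's t test vs control.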
# Rattus norvegicus [5] = organism: Rattus norvegicus; assay: Tested for hypocholesterolemic activity required to decrease serum total cholesterol; type: functional
# Summary of the method: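 Male Sprague-Dawley rats (5 weeks) on 1% cholesterol/0.5% cholic acid chow; drug in 2% Sefuzol given orally once daily for 5 days. Serum total cholesterol measured enzymatically after 5 h fast. ED30 (mg/kg dose lowering serum cholesterol to 30% of control) read from dose-response curve of at least 3 doses, n = 4 or 5.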
# Oryctolagus cuniculus [6] = organism: Oryctolagus cuniculus; assay: Tested for the atheromatous lesion development in rabbit; type: functional
# Summary of the method: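 Male NZW rabbits (2.5-3.0 kg) fed 100 g/day chow with 0.5% cholesterol and 0.5% olive oil for 8 weeks, randomized by plasma cholesterol, then 4 weeks with drug mixed in diet (0.2% then 0.1% w/w, or 0.1% w/w). Thoracic aorta halved: one half formalin-fixed, Sudan IV-stained, stained area measured by image analysis; other half cholesterol content by TLC-FID. Mean ± SEM, 7-12 per group, Student's t test.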
# Rattus norvegicus [7] = assay: Tested for cholesterol lowering activity in rats after a dose of 30 mg/kg once a day for 5 days; type: functional; details: dose 10 mg/kg; in the assay text read “10 mg/kg” for “30 mg/kg”; summary of the method: as §1
# Oryctolagus cuniculus [8] = assay: Tested for the plasma total cholesterol level in rabbit after administration of 0.1% (w/w) of drug for first 4 days; type: functional, organism-based; summary of the method: as §2
SMILES,IC50 (O-acyltransferase) [nM],IC50 [2] [nM],Cholesterol reduction (Rattus norvegicus [3]) [%],further results
CN(C)c1cccc(OCCCn2cnc(-c3ccccc3)c2)c1NC(=O)NC1CCCCC1,73,1070,–,Cholesterol reduction (Rattus norvegicus [1]): -42%
CCCCCNC(=O)Nc1c(OCCCn2cnc(-c3ccc(OC)cc3)c2)cccc1N(C)C,59,1330,-36,–
CCCCCNC(=O)Nc1c(OCCCn2cnc(-c3ccccc3)c2)cccc1N(C)C,31,160,–,Plasma total cholesterol (Oryctolagus cuniculus [4]): 830 mg/dL; ED30 (Rattus norvegicus [5]): 14 mg/kg; Cholesterol reduction (Rattus norvegicus [1]): -51%; Surface involvement (Oryctolagus cuniculus [6]): 22.8%
CCCCCNC(=O)Nc1c(OCCCn2cnc3ccccc32)cccc1N(C)C,180,620,-12,–
CCCCCNC(=O)Nc1c(OCCCn2cnc(-c3ccc(OC)cc3)c2)c(Br)cc(Br)c1N(C)C,2400,1300,–,–
CCCCNC(=O)Nc1c(OCCCn2cnc(-c3ccccc3)c2)cccc1N(C)C,140,810,–,Plasma total cholesterol (Oryctolagus cuniculus [4]): 1190 mg/dL; ED30 (Rattus norvegicus [5]): 75 mg/kg; Cholesterol reduction (Rattus norvegicus [1]): -37%; Surface involvement (Oryctolagus cuniculus [6]): 23.5%
CCCCCNC(=O)Nc1c(NCCCn2cnc(-c3ccccc3)c2C)cccc1N(C)C,470,2200,–,–
CN(C)c1cccc(OCCCn2cnc(-c3ccccc3)c2)c1NC(=O)NC(C)(C)C,130,990,–,Cholesterol reduction (Rattus norvegicus [1]): -12%
CCCCCCNC(=O)Nc1c(OCCCn2cnc(-c3ccccc3)c2)cccc1N(C)C,60,50,–,Plasma total cholesterol (Oryctolagus cuniculus [4]): 924 mg/dL; ED30 (Rattus norvegicus [5]): 1.3 mg/kg; Cholesterol reduction (Rattus norvegicus [1]): -57%; Surface involvement (Oryctolagus cuniculus [6]): 30.6%
CN(C)c1cccc(OCCCn2cnc(-c3ccccc3)c2)c1NC(=O)NC1CCCC1,240,3530,–,Cholesterol reduction (Rattus norvegicus [1]): -24%
CCCCCNC(=O)Nc1c(OCCCNCCc2ccccc2)cccc1N(C)C,960,3440,-18,–
CCCCCNC(=O)Nc1c(OCCCn2cc(-c3ccc(OC)cc3)nc2C)cccc1N(C)C,160,730,-15,–
CCCCCCNc1c(OCCCn2cnc(-c3ccccc3)c2)cccc1N(C)C,11000,3300,–,–
CCCCCNC(=O)Nc1cccc(OCCCn2cnc(-c3ccccc3)c2C)c1N(C)C,5800,3200,–,–
CCCCCNC(=O)Nc1c(OCCn2cnc(-c3ccccc3)c2)cccc1N(C)C,170,1400,–,–
CCCNC(=O)Nc1c(OCCCn2cnc(-c3ccccc3)c2)cccc1N(C)C,660,7230,–,–
CCCCCNC(=O)Nc1c(OCCCCn2cnc(-c3ccccc3)c2)cccc1N(C)C,160,780,–,–
CCNC(=O)Nc1c(OCCCn2cnc(-c3ccccc3)c2)cccc1N(C)C,870,> 10000,–,Cholesterol reduction (Rattus norvegicus [1]): 2%
CCCCCNC(=O)Nc1c(OCCCn2cnc(-c3cccc4ccccc34)c2)cccc1N(C)C,65,1550,-30,–
CCCCCNC(=O)Nc1ccc(OCCCn2cnc(-c3ccccc3)c2C)cc1N(C)C,2400,1500,–,–
CCCCCNC(=O)Nc1c(OCCCn2cnc(-c3ccccc3)c2C)ncnc1N(C)C,5500,11000,–,–
CCCCCNC(=O)Nc1c(OCCCn2cnc(-c3ccccc3)c2C)cccc1N(C)C,–,110,-49,ED30 (Rattus norvegicus [5]): 4.5 mg/kg; Plasma total cholesterol (Oryctolagus cuniculus [8]): 800 mg/dL; Surface involvement (Oryctolagus cuniculus [6]): 21%

# Continued, in another order:
IC50 (O-acyltransferase) [nM],IC50 [2] [nM],SMILES,Cholesterol reduction (Rattus norvegicus [3]) [%],further results
200,100,CCCCCC(=O)Nc1c(OCCCn2cnc(-c3ccccc3)c2)cccc1N(C)C,–,Cholesterol reduction (Rattus norvegicus [1]): 3%
380,480,CCCCCNC(=O)Nc1c(OCCCn2ccnc2-c2ccccc2)cccc1N(C)C,–,Cholesterol reduction (Rattus norvegicus [7]): -12%
32,180,CCCCCNC(=O)Nc1c(OCCCn2ncc(-c3ccccc3)n2)cccc1N(C)C,-32,–
56,58,CCCCCNC(=O)Nc1c(SCCCn2cnc(-c3ccccc3)c2C)cccc1N(C)C,–,–
54,430,CCCCCNC(=O)Nc1c(OCCCn2cnc(-c3ccc(CCCC)cc3)c2)cccc1N(C)C,-46,–
410,250,CCCCCNC(=O)Nc1c(N(C)C)ccc(C)c1OCCCn1cnc(-c2ccccc2)c1,–,–
550,280,CCCCCN(C)C(=O)Nc1c(OCCCn2cnc(-c3ccccc3)c2)cccc1N(C)C,–,–
340,470,CCCCCNC(=O)Nc1c(OCCCN2CCC(c3ccccc3)CC2)cccc1N(C)C,-27,–
410,410,CCCCCNC(=O)Nc1cc(OCCCn2cnc(-c3ccccc3)c2C)ccc1N(C)C,–,–
930,400,CCCCCNC(=O)N(C)c1c(OCCCn2cnc(-c3ccccc3)c2)cccc1N(C)C,–,–
85,210,CCCCCNC(=O)Nc1c(OCCCn2cnc(C)c2-c2ccccc2)cccc1N(C)C,-46,–
170,140,CCCCCNC(=O)Nc1c(CCCCn2cnc(-c3ccccc3)c2C)cccc1N(C)C,-37,–
770,290,CCCCCNC(=O)Nc1c(OCCCn2nc3ccccc3n2)cccc1N(C)C,-3.4,–
23,230,CCCCCNC(=O)Nc1c(OCCCn2nnc(-c3ccccc3)n2)cccc1N(C)C,-48,–
–,180,CCCCCNC(=O)Nc1c(OCCCN2CCN(c3ccccc3)CC2)cccc1N(C)C,-44,–
